A short description of series [1]: Inhibition of recombinant Respiratory syncytial virus-A2-L19F RNA-dependent RNA polymerase complex D489E mutant transfected with firefly luciferase gene at SMASh domain in human BEAS2B cells infected with Respiratory syncytial virus-A2-L19F assessed as reduction in viral replication measured after […] by bioluminescence assay. Type of series: cell-based. The conditions noted are these: human respiratory syncytial virus, A2-L19F, BEAS-2B. Put shortly: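 BEAS-2B cells (1.5×10^4/well) received 3-fold serial compound dilutions prepared in three repeats (top concentration 10 µM) and were infected with firefly-luciferase/SMASh reporter RSV-A2-L19F D489E (MOI 0.1). Luminescence was converted to % inhibition against four-replicate positive and negative controls per plate. EC50 came from four-parameter variable-slope regression.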

In the next series the test system is BEAS-2B. As to the kind of experiment: Cytotoxicity against human BEAS2B cells after 48 hrs by PrestoBlue staining based fluorescence assay. Type of series: cell-based. Put shortly: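 Uninfected BEAS-2B cells were exposed to compound for 48 h at 37°C. PrestoBlue was added and incubated 90 min at 37°C, then fluorescence was read (ex 560 nm, em 590 nm). Cytotoxic was defined as metabolic activity <70% of vehicle control. Highest concentration assessed for cytotoxicity was 90 µM, and CC50 came from four-parameter variable slope regression.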

Series [2] is described as follows: Selectivity index, ratio of CC50 for human BEAS2B cells to EC50 for inhibition of recombinant mkate-tagged-Respiratory syncytial virus-A2-L19F RNA-dependent RNA polymerase complex D489E mutant in human BEAS2B cells infected with Respiratory syncytial virus-A2-L19F. Type of series: toxicity, cell-based. The conditions noted are these: read-out: Ratio CC50/EC50. An outline of the steps: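 SI is CC50/EC50 in BEAS-2B cells. EC50 came from reporter RSV dose-response, 3-fold dilutions, top 10 µM. […] Both values from four-parameter variable-slope regression.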

Series [3] can be described thus: Aqueous solubility of the compound in phosphate buffered saline at pH 7.4 after 90 mins by laser nephelometric method. In kind it is physicochemical. An outline of the steps:
(§1)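 Stocks of 30 mg/mL in DMSO were serially diluted in DMSO, then into buffer to final 300 down to 1.5 µg/mL at 1% final DMSO. Diluent was PBS for pH 7.4 and citrate buffer for pH 3 and 5. Plates stood 90 min at ambient temperature. Forward-scatter laser nephelometry gave the concentration at which precipitation began.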

The nature of series [4]: Aqueous solubility of the compound in citrate buffer at pH 5 after 90 mins by laser nephelometric method. In kind it is physicochemical. Put shortly: as §1
A short description of series [5]: Aqueous solubility of the compound in citrate buffer at pH 3 after 90 mins by laser nephelometric method. Type of series: physicochemical. Put shortly: as §1
Series [6] can be described thus: Inhibition of recombinant mkate-tagged-Respiratory syncytial virus-A2-L19F RNA-dependent RNA polymerase D489E mutant in human BEAS2B cells infected with Respiratory syncytial virus-A2-L19F assessed as reduction in progeny release measured after 48 hrs postinfection by fluorescence assay based progeny virus yield-based dose-response assay. In kind it is cell-based. The conditions noted are these: BEAS-2B. Put shortly:
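Cells in 12-well format infected with mKate-expressing recRSV-A2-L19F (MOI 0.05 particles/cell) in the presence of serial compound dilutions at 37°C. Cell-associated progeny harvested 48 h post-infection and released by one freeze/thaw cycle. Titres determined by TCID50 titration. Two repeats; EC50 derived by regression.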

In series [7] the test system is Respiratory syncytial virus. As to the kind of experiment: Inhibition of Respiratory syncytial virus-A2-L19F RNA-dependent RNA polymerase complex D489E mutant in human BEAS2B cells infected with Respiratory syncytial virus-A2-L19F by firefly luciferase reporter-based RSV minigenome assay. In kind it is cell-based. On the technique in general: Reporter assays use an easily measured gene product as a stand-in for the process of interest.

Converted amounts (≈) assume the structure as drawn.

Data on 42 compounds can be found in ChEMBL document CHEMBL4007453, “Identification of Non-Nucleoside Inhibitors of the Respiratory Syncytial Virus Polymerase Complex” (J Med Chem, 2017).

As a reminder, the EC50 is the midpoint of the concentration-response curve. `Cc1ccoc1C(=O)N1CCn2nc(C(=O)Nc3ccccc3)cc2C1`: in series [1], the half-maximal effective concentration (EC50) is above 10 µM.

Take `Cc1c(C(=O)N2CCCn3nc(C(=O)Nc4ccccc4)cc3C2)oc2ccccc12`: the concentration giving a half-maximal response (EC50) in series [1] was found to be 10 µM.

As usually defined, the CC50 is the concentration at which the toxic effect on the cells reaches its halfway point. Read a low CC50 as greater toxicity to the cells. Consider `COc1ccc(NC(=O)c2cc3n(n2)CCCN(C(=O)c2occc2C)C3)cc1`, for which the half-maximal cytotoxic concentration (CC50) with BEAS-2B came to 90 µM. Also, the selectivity ratio in series [2] stood at 281. Besides, the EC50 in series [1] amounted to 0.32 µM.

Consider `Cc1cc(C)c(C(=O)N2CCCn3nc(C(=O)Nc4ccccc4)cc3C2)o1`, for which half-maximal cytotoxicity with BEAS-2B (CC50) was put at 2.6 µM. The EC50 in series [1] was 0.96 µM.

Turning to `Cc1ccoc1CN1CCCn2nc(C(=O)Nc3ccccc3)cc2C1`, the concentration giving a half-maximal response (EC50) in series [1] was above 10 µM.

The solubility (kinetic) is solubility judged after dilution from a stock solution rather than from solid. Compound `COc1ccccc1NC(=O)c1cc2n(n1)CCCN(C(=O)c1occc1C)C2` registered a CC50 in the series on BEAS-2B of 3.3 µM. In series [2], the selectivity ratio was 11. Also, the solubility (kinetic) at 1.5 h in series [3] was 28 µg/mL (≈ 71 µM); in series [4], 43 µg/mL (≈ 109 µM); in series [5], 48 µg/mL (≈ 122 µM). For the same compound, in series [1], the EC50 was 0.31 µM.

The compound `Cc1ccc(NC(=O)c2cc3n(n2)CCCN(C(=O)c2occc2C)C3)cc1` yielded a CC50 in the series with BEAS-2B of 30 µM. Moreover, the selectivity ratio in series [2] stood at 73. Besides, in series [1], the 50% effective concentration (EC50) came to 0.41 µM.

For the compound `CC(C)c1cc(C(=O)NCc2noc(-c3cccs3)n2)n(C)n1`, in series [6], the EC50 is 0.03 µM. Besides, the inhibition result in series [7] was “Dose-dependent effect”.

Turning to `Cc1ccoc1C(=O)N1CCCn2nc(C(=O)NCc3ccccc3)cc2C1`, in the series on BEAS-2B, the half-maximal cytotoxic concentration (CC50) was determined as 50 µM. For the same compound, the selectivity ratio in series [2] amounted to 42. For the same compound, in series [1], the 50% effective concentration (EC50) stood at 1.2 µM.

Consider `Cc1ccsc1C(=O)N1CCCn2nc(C(=O)Nc3ccccc3)cc2C1`, for which the concentration for a half-maximal effect (EC50) in series [1] was above 10 µM.

Turning to `Cc1ccn(C)c1C(=O)N1CCCn2nc(C(=O)Nc3ccccc3)cc2C1`, in series [1], the EC50 was above 10 µM.

In the case of `Cc1ccc(C(=O)N2CCCn3nc(C(=O)Nc4ccccc4)cc3C2)o1`, the EC50 in series [1] was above 10 µM.

`Cc1ccccc1NC(=O)c1cc2n(n1)CCCN(C(=O)c1occc1C)C2` returned a CC50 with BEAS-2B of 1.1 µM. Further, the selectivity ratio in series [2] turned out to be 8. Further, the half-maximal effective concentration (EC50) in series [1] was determined as 0.14 µM.

For the compound `Cc1ccoc1C(=O)N1CCCn2nc(C(=O)Nc3ccc(F)cc3)cc2C1`, it took 90 µM to reach half-maximal cytotoxicity with BEAS-2B (CC50). Moreover, the selectivity ratio in series [2] was 273. Moreover, in series [1], the 50% effective concentration (EC50) is 0.33 µM.

Turning to `Cc1ccoc1C(=O)N1CCCn2nc(NS(=O)(=O)c3ccccc3)cc2C1`, the EC50 in series [1] is above 10 µM.

`Cc1coc(C(=O)N2CCCn3nc(C(=O)Nc4ccccc4)cc3C2)c1C` registered a CC50 in the series on BEAS-2B of 30 µM. Besides, in series [2], the selectivity ratio was 13. Moreover, the EC50 in series [1] is 2.25 µM.

With `O=C(Nc1ccccc1)c1cc2n(n1)CCCN(S(=O)(=O)c1ccco1)C2`, the EC50 in series [1] is above 10 µM.

Take `Cc1ccoc1C(=O)N1CCCn2nc(C(=O)Nc3cncnc3)cc2C1`: in series [1], the half-maximal effective concentration (EC50) was above 10 µM.

For `Cc1ccoc1C(=O)N1CCCn2nc(NC(=O)c3ccccc3)cc2C1`, the EC50 in series [1] was above 10 µM.

As to `O=C(Nc1ccccc1F)c1cc2n(n1)CCCN(C(=O)c1ccco1)C2`, the CC50 with BEAS-2B is 3.7 µM. For the same compound, the selectivity ratio in series [2] came out at 12. The EC50 in series [1] was 0.32 µM.

Take `Cc1ccoc1C(=O)N1CCCn2nc(S(=O)(=O)Nc3ccccc3)cc2C1`: the half-maximal effective concentration (EC50) in series [1] was above 10 µM.

`O=C(Nc1ccccc1)c1cc2n(n1)CCCN(C(=O)c1occc1-c1ccccc1)C2`: the EC50 in series [1] was above 10 µM.

In turn, `Cc1ccoc1C(=O)N1CCCn2nc(CNc3ccccc3)cc2C1` had a half-maximal cytotoxic concentration (CC50) with BEAS-2B of 10 µM. In addition, the selectivity ratio in series [2] came to 20. Further, in series [1], the EC50 stood at 0.5 µM.

`Cc1nc2ccccn2c1CN(C)C(=O)c1cc(COc2ccc(F)cc2F)on1`: the 50% effective concentration (EC50) in series [6] was 0.05 µM. Also, the inhibition entry in series [7] is “Dose-dependent effect”.

As for `O=C(Nc1ccccc1)c1cc2n(n1)CCCN(C(=O)c1ccco1)C2`, the half-maximal effective concentration (EC50) in series [1] worked out at 7.1 µM.

`Cc1ccoc1C(=O)N1CCCn2nc(C(=O)N(C)c3ccccc3)cc2C1` came in with a CC50 with BEAS-2B above 90 µM. In addition, in series [2], the selectivity ratio is above 9. For the same compound, the kinetic solubility at 1.5 h was found to be 58 µg/mL (≈ 153 µM) in series [3], 25 µg/mL (≈ 66.1 µM) in series [4] and 20 µg/mL (≈ 52.8 µM) in series [5]. In addition, the EC50 in series [1] amounted to 10 µM.

Take `Cc1cc(C(=O)N2CCCn3nc(C(=O)Nc4ccccc4)cc3C2)oc1C`: in series [1], the concentration giving a half-maximal response (EC50) is above 10 µM.

For `COc1cccc(NC(=O)c2cc3n(n2)CCCN(C(=O)c2occc2C)C3)c1`, the 50% cytotoxic concentration (CC50) in the series on BEAS-2B stood at 30 µM. For the same compound, the selectivity ratio in series [2] was found to be 56. In addition, the EC50 in series [1] was 0.54 µM.

Take `Cc1ccoc1C(=O)N1CCCn2cc(C(=O)Nc3ccccc3)cc2C1`: the CC50 in the series with BEAS-2B is above 90 µM. For the same compound, the selectivity ratio in series [2] was above 28. Besides, the half-maximal effective concentration (EC50) in series [1] is 3.19 µM.

On to `O=C(Nc1ccccc1)c1cc2n(n1)CCCN(C(=O)c1ccncn1)C2`, for which, in series [1], the EC50 was above 10 µM.

Consider `Cc1coc(C(=O)N2CCCn3nc(C(=O)Nc4ccccc4)cc3C2)c1`, for which the EC50 in series [1] is above 10 µM.

With `Cn1c(=O)n(C)c2cc(Cn3cnc(-c4ccccc4)c3C3CC3)ccc21`, the half-maximal effective concentration (EC50) in series [6] was determined as 0.17 µM. The inhibition result in series [7] is “Dose-dependent effect”.

The compound `O=C(Nc1ccccc1)c1cc2n(n1)CCCN(C(=O)c1occc1Cl)C2` came in with a CC50 in the series with BEAS-2B of 30 µM. The selectivity ratio in series [2] is 39. In addition, the EC50 in series [1] turned out to be 0.76 µM.

Regarding `O=C(Nc1ccccc1)c1cc2n(n1)CCCN(C(=O)c1occc1C(F)(F)F)C2`, the CC50 in the series on BEAS-2B amounted to 30 µM. Also, in series [2], the selectivity ratio stood at 6. Further, the half-maximal effective concentration (EC50) in series [1] was 5.4 µM.

In the series with BEAS-2B, `Cc1ccoc1C(=O)N1CCCn2nc(C(=O)Nc3ccc(F)cc3F)cc2C1` came in with a CC50 of 5 µM. Besides, in series [2], the selectivity ratio came out at 83. Moreover, the EC50 in series [1] stood at 0.06 µM.

For the compound `Cc1ccoc1C(=O)N1CCCn2nc(C(=O)Nc3cccc(F)c3)cc2C1`, the CC50 in the series on BEAS-2B is 30 µM. Besides, the selectivity ratio in series [2] amounted to 143. Moreover, the EC50 in series [1] is 0.21 µM.

With `Cc1ccoc1C(=O)N1CCCn2nc(C(=O)Nc3ccncn3)cc2C1`, in the series with BEAS-2B, the 50% cytotoxic concentration (CC50) was 16.6 µM. The selectivity ratio in series [2] turned out to be 11. In addition, the concentration for a half-maximal effect (EC50) in series [1] amounted to 1.53 µM.

In the series with BEAS-2B, `O=C(Nc1ccccc1)c1cc2n(n1)CCCN(C(=O)c1occ3c1CCC3)C2` registered a CC50 of 10 µM. For the same compound, in series [1], the EC50 is 10 µM.

For `Cc1cc[nH]c1C(=O)N1CCCn2nc(C(=O)Nc3ccccc3)cc2C1`, the half-maximal effective concentration (EC50) in series [1] is above 10 µM.

The compound `CCc1ccoc1C(=O)N1CCCn2nc(C(=O)Nc3ccccc3)cc2C1` yielded a CC50 in the series on BEAS-2B of 10 µM. In series [2], the selectivity ratio was found to be 14. Besides, the EC50 in series [1] worked out at 0.73 µM.

As for `Cc1cccc(NC(=O)c2cc3n(n2)CCCN(C(=O)c2occc2C)C3)c1`, it took 3.3 µM to reach half-maximal cytotoxicity in the series on BEAS-2B (CC50). Moreover, in series [2], the selectivity ratio is 12. Also, the concentration giving a half-maximal response (EC50) in series [1] is 0.28 µM.

Consider `COc1cc(N2CCCC(CO)(Cc3cccc(Cl)c3)C2)ncn1` (configuration not stated), for which the concentration giving a half-maximal response (EC50) in series [6] stood at 0.13 µM. Also, in series [7], the inhibition result is “Dose-dependent effect”.
